The results in this text go back to ChEMBL document CHEMBL3351510, “Identification and development of 2-methylimidazo[1,2-a]pyridine-3-carboxamides as Mycobacterium tuberculosis pantothenate synthetase inhibitors” (Bioorg Med Chem, 2014).

Data set [1] deals with Mycobacterium tuberculosis. Briefly: Antimycobacterial activity against Mycobacterium tuberculosis H37Rv ATCC 27294 assessed as growth inhibition after 28 days by agar dilution method. It is filed as functional. The note with it: H37Rv ATCC 27294, 672 h. The procedure, abridged:
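Agar dilution in Middlebrook 7H11 with OADC; two-fold dilutions, final 50 to 0.78 µg/mL. Inoculum from fresh 7H11 slants, 1 mg/mL wet weight in 0.05% Tween 80 saline, diluted 10⁻² (~10⁷ cfu/mL); 5 µL spotted per tube. Incubated 37 °C, read at 28 days; MIC = lowest concentration giving complete growth inhibition. Isoniazid, ethambutol, GSK358607A references.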

The target of the next data set is T1, Pantothenate synthetase (Mycobacterium tuberculosis, UniProt P9WIL5).
T1 sequence (P9WIL5 whole entry): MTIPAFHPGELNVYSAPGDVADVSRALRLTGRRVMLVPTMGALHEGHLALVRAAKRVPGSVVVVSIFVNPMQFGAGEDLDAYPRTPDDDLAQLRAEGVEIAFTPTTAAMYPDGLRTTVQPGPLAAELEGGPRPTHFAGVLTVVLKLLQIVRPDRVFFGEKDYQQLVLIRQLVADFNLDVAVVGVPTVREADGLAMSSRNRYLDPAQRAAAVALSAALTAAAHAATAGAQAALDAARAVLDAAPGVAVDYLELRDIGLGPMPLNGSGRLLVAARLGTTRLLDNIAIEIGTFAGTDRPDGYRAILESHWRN
Description: Inhibition of Mycobacterium tuberculosis pantothenate synthetase expressed in Escherichia coli BL21 (DE3) by spectrophotometry. The procedure, abridged:
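Reaction started by adding PS diluted in buffer; absorbance at 340 nm read every 12 s for 120 s. Percent inhibition = 100 × [1 − (compound rate − background rate)/(full reaction rate − background rate)].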

A short description of data set [2]: Cytotoxicity against mouse RAW264.7 cells assessed as inhibition of cell viability at 50 uM after 72 hrs by MTT assay. It is filed as cell-based. The note with it: read-out: INH.
Data set [3] concerns the target T2, Pantothenate synthetase (Mycobacterium tuberculosis) (UniProt P9WIL5).
T2 sequence (whole entry): T1 sequence (P9WIL5 whole entry)
Description: Binding affinity to Mycobacterium tuberculosis pantothenate synthetase assessed as melting temperature by differential scanning fluorimetry. The procedure, abridged:
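Protein–ligand complexes with SYPRO Orange dye heated 25 to 95 °C in 0.1 °C steps; fluorescence tracked to obtain Tm, with shift relative to native protein taken as stabilisation from binding.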
In general terms: In DSF a fluorescence change marks the thermal transition of the protein.

pIC50: −log10 of the molar value. Values after ≈ are worked out from the molar mass of the structure shown.

The term MIC denotes the least concentration at which growth counts as inhibited. The pIC50 is the negative decadic logarithm of the IC50, by convention in mol/L. With `Cc1nc2ccccn2c1C(=O)N/N=C/c1ccc([N+](=O)[O-])cc1`, the MIC in data set [1] amounted to 38.6 µM (≈ 12.5 µg/mL). Further, the pIC50 at Pantothenate synthetase was less than 4.60.
On to `Cc1nc2ccccn2c1C(=O)NNC(=O)c1ccccc1`, for which, in data set [1], the MIC stood at 42.4 µM (≈ 12.5 µg/mL). Besides, the pIC50 against Pantothenate synthetase is 5.45.
With `Cc1nc2ccccn2c1C(=O)N/N=C/c1ccc(C(F)(F)F)cc1`, in data set [1], the MIC was 9.01 µM (≈ 3.12 µg/mL). In addition, the cytotoxicity at 72 h, 50 µM in data set [2] was determined as 24.6%. Further, the pIC50 against Pantothenate synthetase is 5.09.
With `Cc1nc2ccccn2c1C(=O)NNC(=O)c1ccc(Oc2ccccc2)cc1`, the MIC in data set [1] was 32.3 µM (≈ 12.5 µg/mL). Further, the negative logarithm of the IC50 (pIC50) at Pantothenate synthetase is 5.14.
The like results for `Cc1ccc(C(=O)NNC(=O)c2c(C)nc3ccccn23)cc1` were, in that order, 80.9 µM (≈ 24.9 µg/mL) and 5.47.
As for `Cc1nc2ccccn2c1C(=O)NCCc1ccccc1`, the MIC in data set [1] was found to be 89.3 µM (≈ 24.9 µg/mL). The same molecule showed a pIC50 against Pantothenate synthetase of 5.24.
The like results for `COc1ccc(/C=N/NC(=O)c2c(C)nc3ccccn23)cc1` were, in that order, 80.9 µM (≈ 24.9 µg/mL) and 5.20.
The like results for `CC[C@@H](CO)NCCN[C@@H](CC)CO` [ETHAMBUTOL] were, in that order, 7.64 µM (≈ 1.56 µg/mL) and less than 4.60.
On to `Cc1nc2ccccn2c1C(=O)NNC(=O)c1ccco1`, for which the minimum inhibitory concentration (MIC) in data set [1] is 11 µM (≈ 3.12 µg/mL). The cytotoxicity at 72 h, 50 µM in data set [2] was determined as 16.8%. For the same molecule, the pIC50 on Pantothenate synthetase was 5.05.
For `Cc1nc2ccccn2c1C(=O)NC1CCCCC1`, the MIC in data set [1] is 96.9 µM (≈ 24.9 µg/mL). The pIC50 against Pantothenate synthetase is 5.70.
The like results for `Cc1nc2ccccn2c1C(=O)NNC(=O)c1cccc([N+](=O)[O-])c1` were, in that order, 36.8 µM (≈ 12.5 µg/mL) and 5.04.
For the molecule `Cc1nc2ccccn2c1C(=O)N/N=C/c1ccc(O)cc1`, the minimal inhibitory concentration (MIC) in data set [1] came to 21.2 µM (≈ 6.24 µg/mL). Moreover, in data set [2], the cytotoxicity at 72 h, 50 µM was 19.4%. This molecule had a pIC50 against Pantothenate synthetase of 5.13.
As for `Cc1nc2ccccn2c1C(=O)N/N=C/c1ccc(Br)cc1`, in data set [1], the MIC came to 35 µM (≈ 12.5 µg/mL). In addition, on Pantothenate synthetase, the pIC50 was 5.35.
The like results for `Cc1ccc2nc(C)c(C(=O)NCc3cccs3)n2c1` were, in that order, 0.19 µM (≈ 0.0542 µg/mL) and 5.09.
The like results for `Cc1nc2ccccn2c1C(=O)Nc1ccccn1` were, in that order, 98.8 µM (≈ 24.9 µg/mL) and less than 4.60.
For the molecule `Cc1nc2ccccn2c1C(=O)Nc1cccc(C(F)(F)F)c1`, the minimal inhibitory concentration (MIC) in data set [1] was found to be 78.1 µM (≈ 24.9 µg/mL). Also, the pIC50 against Pantothenate synthetase is 5.15.
For `COc1ccccc1C(=O)NNC(=O)c1c(C)nc2ccccn12`, the minimal inhibitory concentration (MIC) in data set [1] was determined as 19.2 µM (≈ 6.24 µg/mL). In addition, in data set [2], the cytotoxicity at 72 h, 50 µM came out at 19%. The molecule further showed a pIC50 against Pantothenate synthetase of 5.09.
The like results for `Cc1nc2ccccn2c1C(=O)NCc1ccccc1` were, in that order, 23.5 µM (≈ 6.23 µg/mL), 24.5% and 5.56.
In the same order, the values of `Cc1nc2ccccn2c1C(=O)NNC(=O)C1CCCCC1` are 10.4 µM (≈ 3.12 µg/mL), 31.7% and 5.11.
In the case of `COc1cc(/C=N/NC(=O)c2c(C)nc3ccccn23)cc(OC)c1OC`, the MIC in data set [1] came out at 67.8 µM (≈ 25 µg/mL). On Pantothenate synthetase, this molecule showed a pIC50 of 5.15.
The like results for `NNC(=O)c1ccncc1` [ISONIAZID] were, in that order, 0.72 µM (≈ 0.0987 µg/mL) and less than 4.60.
In the case of `Cc1nc2ccccn2c1C(=O)NNC(=O)c1ccc(Cl)cc1Cl`, the MIC in data set [1] worked out at 17.2 µM (≈ 6.25 µg/mL). Besides, the cytotoxicity at 72 h, 50 µM in data set [2] was determined as 20.1%. On Pantothenate synthetase, the pIC50 was 5.29.
As to `Cc1nc2ccccn2c1C(=O)N/N=C/c1ccc(OCc2ccccc2)cc1`, the MIC in data set [1] turned out to be 32.5 µM (≈ 12.5 µg/mL). At Pantothenate synthetase, the negative-log IC50 (pIC50) is 5.27.
As to `Cc1nc2ccccn2c1C(=O)N/N=C/c1ccc(F)cc1`, in data set [1], the MIC came out at 21 µM (≈ 6.23 µg/mL). Further, in data set [2], the cytotoxicity at 72 h, 50 µM was found to be 20.9%. The negative logarithm of the IC50 (pIC50) on Pantothenate synthetase is 5.42.
`Cc1nc2ccccn2c1C(=O)N/N=C/c1ccccc1`: in data set [1], the MIC was found to be 179 µM (≈ 49.9 µg/mL). This molecule had a negative logarithm of the IC50 (pIC50) against Pantothenate synthetase of 5.31.
Turning to `Cc1nc2ccccn2c1C(=O)Nc1ccc(Cl)cc1`, the MIC in data set [1] is 87.4 µM (≈ 25 µg/mL). Further, the pIC50 against Pantothenate synthetase is 5.59.
With `Cc1ccc(/C=N/NC(=O)c2c(C)nc3ccccn23)cc1`, the MIC in data set [1] was 21.3 µM (≈ 6.24 µg/mL). The cytotoxicity at 72 h, 50 µM in data set [2] came to 16.7%. Moreover, the pIC50 against Pantothenate synthetase is 5.13.
As for `Cc1nc2ccccn2c1C(=O)Nc1ccc(Br)cc1`, the minimum inhibitory concentration (MIC) in data set [1] was 37.9 µM (≈ 12.5 µg/mL). Further, at Pantothenate synthetase, the pIC50 is 5.16.
In the same order, the values of `Cc1nc2ccccn2c1C(=O)Nc1ccccc1` are 188 µM (≈ 47.2 µg/mL) and 4.89.
`CCOc1ccc(NC(=O)c2c(C)nc3ccccn23)cc1`: in data set [1], the MIC was 42.2 µM (≈ 12.5 µg/mL). The same molecule had a pIC50 on Pantothenate synthetase of less than 4.60.
With `Cc1nc2ccccn2c1C(=O)NNC(=O)c1cc([N+](=O)[O-])cc([N+](=O)[O-])c1`, the MIC in data set [1] stood at 16.2 µM (≈ 6.24 µg/mL). In data set [2], the cytotoxicity at 72 h, 50 µM was 40.6%. The molecule also had a pIC50 on Pantothenate synthetase of 5.19.
Take `Cc1nc2ccccn2c1C(=O)NNC(=O)c1cccc2ccccc12`: the minimum inhibitory concentration (MIC) in data set [1] was 4.53 µM (≈ 1.56 µg/mL). Also, in data set [3], the Tm turned out to be 51 °C. Also, the cytotoxicity at 72 h, 50 µM in data set [2] came out at 28.4%. Besides, at Pantothenate synthetase, the pIC50 was 5.72.
As to `Cc1nc2ccccn2c1C(=O)NCc1ccco1`, the MIC in data set [1] was 24.4 µM (≈ 6.23 µg/mL). Also, the cytotoxicity at 72 h, 50 µM in data set [2] came out at 20.7%. The same molecule had a pIC50 against Pantothenate synthetase of 5.55.
